According to ChEMBL document CHEMBL4033712, “Synthesis and biological evaluation of new C-12(α/β)-(N-) sulfamoyl-phenylamino-14-deoxy-andrographolide derivatives as potent anti-cancer agents” (Bioorg Med Chem Lett, 2017):

Columns and labels:
Assay type in all cases: functional
SF-539 = test: Growth inhibition of human SF539 cells incubated for 48 hrs by sulforhodamine B assay; details: SF-539, 48 h
Outline: (§1)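 NCI 60 human tumour cell line panel, five-dose study at 0.01, 0.1, 1, 10 and 100 µM, 48 h incubation. Sulforhodamine B protein-binding dye end point. GI50 (50% decrease in net cell growth), TGI (total growth inhibition) and LC50 (net 50% loss of initial cells) read from log concentration versus % growth inhibition curves.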

MCF7 = test: Growth inhibition of human MCF7 cells incubated for 48 hrs by sulforhodamine B assay; details: MCF7, 48 h
Outline: (§2)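 NCI-60 five-dose screen at 0.01, 0.1, 1, 10 and 100 µM, 48 h incubation, sulforhodamine B end point. GI50 (50% decrease in net growth), TGI (total growth inhibition) and LC50 (net 50% loss of initial cells) taken from log concentration versus % growth inhibition curves.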

U-251 = test: Growth inhibition of human U251 cells incubated for 48 hrs by sulforhodamine B assay; details: U-251, 48 h; outline: as §1
HOP-62 = test: Growth inhibition of human HOP62 cells incubated for 48 hrs by sulforhodamine B assay; details: HOP-62, 48 h; outline: as §2
SK-MEL-2 = test: Growth inhibition of human SK-MEL-2 cells incubated for 48 hrs by sulforhodamine B assay; details: SK-MEL-2, 48 h; outline: as §1
SF-295 = test: Growth inhibition of human SF295 cells incubated for 48 hrs by sulforhodamine B assay; details: SF-295, 48 h; outline: as §1
MOLT-4 = test: Growth inhibition of human MOLT4 cells incubated for 48 hrs by sulforhodamine B assay; details: MOLT-4, 48 h; outline: as §2
SW-620 = test: Growth inhibition of human SW620 cells incubated for 48 hrs by sulforhodamine B assay; details: SW-620, 48 h; outline: as §1
LOX IMVI = test: Growth inhibition of human LOXIMVI cells incubated for 48 hrs by sulforhodamine B assay; outline: as §2
NCI/ADR-RES = test: Growth inhibition of human NCI/ADR-RES cells incubated for 48 hrs by sulforhodamine B assay; outline: as §2
CCRF-CEM = test: Growth inhibition of human CCRF-CEM cells incubated for 48 hrs by sulforhodamine B assay; outline: as §2
SK-MEL-28 = test: Growth inhibition of human SK-MEL-28 cells incubated for 48 hrs by sulforhodamine B assay; details: SK-MEL-28, 48 h; outline: as §1
SK-OV-3 = test: Growth inhibition of human SKOV3 cells incubated for 48 hrs by sulforhodamine B assay; details: SK-OV-3, 48 h; outline: as §1
NCI-H460 = test: Growth inhibition of human NCI-H460 cells incubated for 48 hrs by sulforhodamine B assay; details: NCI-H460, 48 h; outline: as §2
DU-145 = test: Growth inhibition of human DU145 cells incubated for 48 hrs by sulforhodamine B assay; details: DU-145, 48 h; outline: as §2
OVCAR-3 = test: Growth inhibition of human OVCAR3 cells incubated for 48 hrs by sulforhodamine B assay; details: OVCAR-3, 48 h; outline: as §2
HCT-116 = test: Growth inhibition of human HCT116 cells incubated for 48 hrs by sulforhodamine B assay; details: HCT-116, 48 h; outline: as §2
A549 = test: Growth inhibition of human A549/ATCC cells incubated for 48 hrs by sulforhodamine B assay; details: A549, 48 h; outline: as §2
MDA-MB-435 = test: Growth inhibition of human MDA-MB-435 cells incubated for 48 hrs by sulforhodamine B assay; details: MDA-MB-435, 48 h; outline: as §2
UACC-257 = test: Growth inhibition of human UACC257 cells incubated for 48 hrs by sulforhodamine B assay; details: UACC-257, 48 h; outline: as §1
SR = test: Growth inhibition of human SR cells incubated for 48 hrs by sulforhodamine B assay; outline: as §1
HL-60(TB) = test: Growth inhibition of human HL-60(TB) cells incubated for 48 hrs by sulforhodamine B assay; details: HL-60, 48 h
Outline: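 NCI-60 five-dose screen at 0.01, 0.1, 1, 10 and 100 µM for 48 h, sulforhodamine B read-out. GI50 taken from log concentration versus % growth inhibition curves as the concentration giving 50% decrease in net cell growth.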

NCI-H226 = test: Growth inhibition of human NCI-H226 cells incubated for 48 hrs by sulforhodamine B assay; details: NCI-H226, 48 h; outline: as §2
CAKI-1 = test: Growth inhibition of human Caki1 cells incubated for 48 hrs by sulforhodamine B assay; details: CAKI-1, 48 h; outline: as §2
K562 = test: Growth inhibition of human K562 cells incubated for 48 hrs by sulforhodamine B assay; details: K562, 48 h; outline: as §2
T47D = test: Growth inhibition of human T47D cells incubated for 48 hrs by sulforhodamine B assay; outline: as §1
NCI-H522 = test: Growth inhibition of human NCI-H522 cells incubated for 48 hrs by sulforhodamine B assay; details: NCI-H522, 48 h; outline: as §2
HCC 2998 = test: Growth inhibition of human HCC2998 cells incubated for 48 hrs by sulforhodamine B assay; details: HCC 2998, 48 h; outline: as §2
[1] = read-out: LC50 (the source's name)

## C=C1CC[C@@H]2[C@](C)(COC(C)=O)[C@H](OC(C)=O)CC[C@@]2(C)[C@H]1CC(Nc1ccc(S(=O)(=O)Nc2cc(C)on2)cc1)C1=CCOC1=O (some centres not stated)
SF-539
  GI50: 1.59 µM
  TGI: 3.06 µM
SF-539; [1]
  CC50: 5.89 µM
MCF7
  GI50: 0.59 µM
  TGI: 2.76 µM
U-251
  GI50: 1.89 µM
  TGI: 3.4 µM
U-251; [1]
  CC50: 6.12 µM
HOP-62
  GI50: 8.88 µM
  TGI: 22.9 µM
HOP-62; [1]
  CC50: 56.9 µM
SK-MEL-2
  GI50: 2.04 µM
  TGI: 4.4 µM
SK-MEL-2; [1]
  CC50: 9.49 µM
SF-295
  GI50: 8.13 µM
  TGI: 21 µM
SF-295; [1]
  CC50: 47.7 µM
MOLT-4
  GI50: 2.12 µM
  TGI: 6.39 µM
MOLT-4; [1]
  CC50: > 100 µM
SW-620
  GI50: 1.32 µM
  TGI: 2.91 µM
SW-620; [1]
  CC50: 6.44 µM
LOX IMVI
  GI50: 1.18 µM
  TGI: 2.54 µM
LOX IMVI; [1]
  CC50: 5.46 µM
NCI/ADR-RES
  GI50: 2.41 µM
  LC50 (concentration giving net 50% loss of initial cells): > 100 µM
  TGI: 12 µM
CCRF-CEM
  GI50: 0.47 µM
  TGI: 2.71 µM
CCRF-CEM; [1]
  CC50: > 100 µM
SK-MEL-28
  GI50: 2.02 µM
  LC50 (50% net cell kill): 9.2 µM
  TGI: 4.31 µM
SK-OV-3
  GI50: 11 µM
  TGI: 23.1 µM
SK-OV-3; [1]
  CC50: 48.6 µM
NCI-H460
  GI50: 2.35 µM
  TGI: 5.7 µM
NCI-H460; [1]
  CC50: 27.7 µM
DU-145
  GI50: 2.43 µM
  TGI: 6.53 µM
DU-145; [1]
  CC50: 23 µM
OVCAR-3
  GI50: 1.66 µM
  TGI: 3.09 µM
OVCAR-3; [1]
  CC50: 5.75 µM
HCT-116
  GI50: 1.12 µM
  TGI: 2.39 µM
HCT-116; [1]
  CC50: 5.1 µM
A549
  GI50: 4.75 µM
  TGI: 15.4 µM
A549; [1]
  CC50: 42.2 µM
MDA-MB-435
  GI50: 1.74 µM
  TGI: 4.37 µM
MDA-MB-435; [1]
  CC50: 12.5 µM
UACC-257
  GI50: 2.95 µM
  TGI: 6.19 µM
UACC-257; [1]
  CC50: 18.7 µM
SR
  GI50: 0.37 µM
  TGI: 3.36 µM
SR; [1]
  CC50: > 100 µM
HL-60(TB)
  GI50: 1.39 µM
  TGI: 3.69 µM
HL-60(TB); [1]
  CC50: 9.82 µM
NCI-H226
  GI50: 1.81 µM
  TGI: 3.85 µM
CAKI-1
  GI50: 4.14 µM
  TGI: 14.7 µM
CAKI-1; [1]
  CC50: 38.6 µM
K562
  GI50: 1.57 µM
  TGI: 8.42 µM
K562; [1]
  CC50: > 100 µM
T47D
  GI50: 2.8 µM
  TGI: 7.37 µM
T47D; [1]
  CC50: > 100 µM
NCI-H522
  GI50: 1.04 µM
  TGI: 2.42 µM
NCI-H522; [1]
  CC50: 5.61 µM
HCC 2998
  GI50: 2.14 µM
  TGI: 4.05 µM
HCC 2998; [1]
  CC50: 7.64 µM
